Data reported in ChEMBL document CHEMBL5033998, “Discovery of DDO-2213 as a Potent and Orally Bioavailable Inhibitor of the WDR5-Mixed Lineage Leukemia 1 Protein-Protein Interaction for the Treatment of MLL Fusion Leukemia” (J Med Chem, 2021).

How the values were obtained:
[1] = Oral bioavailability in Sprague-Dawley rat at 10 mg/kg measured upto 24 hrs by LC-MS/MS analysis; type: ADME, organism-based; conditions: in vivo
Outline: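 Bioavailability from paired rat groups (male SD, n = 3 each): 10 mg/kg oral vs 2 mg/kg i.v.; plasma sampled to 24 h and measured by LC-MS/MS.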

[2] = biological target: T1, Histone-lysine N-methyltransferase EHMT2 (Homo sapiens, UniProt Q96KQ7); assay: Inhibition of G9a (unknown origin) assessed as effect on H3K9 methylation incubated for 30 mins by Alphascreen assay
T1 sequence (Q96KQ7 whole entry): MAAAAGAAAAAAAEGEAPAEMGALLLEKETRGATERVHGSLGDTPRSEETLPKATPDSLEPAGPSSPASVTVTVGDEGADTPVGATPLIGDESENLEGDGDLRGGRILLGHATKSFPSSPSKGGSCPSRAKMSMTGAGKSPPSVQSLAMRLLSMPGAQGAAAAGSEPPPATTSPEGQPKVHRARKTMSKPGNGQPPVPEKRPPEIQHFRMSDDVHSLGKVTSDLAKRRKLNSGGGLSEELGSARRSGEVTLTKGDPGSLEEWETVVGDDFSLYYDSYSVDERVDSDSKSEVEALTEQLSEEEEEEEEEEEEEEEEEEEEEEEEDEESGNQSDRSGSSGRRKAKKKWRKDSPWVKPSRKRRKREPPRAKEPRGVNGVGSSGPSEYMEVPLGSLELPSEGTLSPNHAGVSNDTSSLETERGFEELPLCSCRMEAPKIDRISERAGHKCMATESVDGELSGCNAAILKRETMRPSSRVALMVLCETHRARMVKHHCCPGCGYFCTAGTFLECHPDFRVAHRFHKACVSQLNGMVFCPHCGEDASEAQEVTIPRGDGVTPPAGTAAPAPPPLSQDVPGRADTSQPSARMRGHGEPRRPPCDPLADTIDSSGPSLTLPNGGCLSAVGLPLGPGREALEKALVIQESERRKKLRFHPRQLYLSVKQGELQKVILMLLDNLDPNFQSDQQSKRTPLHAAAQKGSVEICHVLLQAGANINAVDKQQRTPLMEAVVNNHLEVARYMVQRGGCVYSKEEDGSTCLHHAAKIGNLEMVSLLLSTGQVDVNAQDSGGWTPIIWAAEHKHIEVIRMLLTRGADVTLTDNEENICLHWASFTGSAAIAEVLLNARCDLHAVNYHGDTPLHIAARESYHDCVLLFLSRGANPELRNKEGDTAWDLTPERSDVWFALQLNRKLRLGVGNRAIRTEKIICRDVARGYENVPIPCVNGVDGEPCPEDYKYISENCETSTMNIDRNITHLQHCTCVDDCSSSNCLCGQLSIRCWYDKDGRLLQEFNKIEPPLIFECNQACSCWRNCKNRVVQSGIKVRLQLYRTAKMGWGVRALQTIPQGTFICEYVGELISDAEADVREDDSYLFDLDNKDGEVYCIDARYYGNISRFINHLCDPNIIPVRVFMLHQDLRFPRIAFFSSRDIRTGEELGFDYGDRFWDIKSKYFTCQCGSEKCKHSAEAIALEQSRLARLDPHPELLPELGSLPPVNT
Outline: (§1)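 AlphaScreen: enzyme, SAM and compound mixed in 10 mM PBS for 30 min at room temperature; acceptor beads and substrate antibody added, 30 min at room temperature, then streptavidin donor beads; read on AlphaScreen reader.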

MOLM-13 = assay: Antiproliferative activity against human MOLM-13 cells assessed as cell viability incubated for 72 hrs by CCK8 assay; type: functional, cell-based; conditions: MOLM-13, 72 h
Outline: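 Cells seeded at 3000–6000 per well, exposed to inhibitor at several concentrations for 72 h; viability read with CCK8 kit. MV4-11 and K562 grown in modified IMDM + 10% FBS, pen/strep; MOLM-13 in RPMI-1640 + 10% FBS; HUVEC in modified DMEM + 10% FBS; 37 °C, 5% CO2. IC50 as mean ± SD of three independent experiments.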

[3] = biological target: Histone-lysine N-methyltransferase EZH2 (Homo sapiens, UniProt Q15910); assay: Inhibition of EZH2 (unknown origin) assessed as effect on H3K27 methylation incubated for 30 mins by Alphascreen assay; outline: as §1
Chain of Histone-lysine N-methyltransferase EZH2 (Q15910 whole entry): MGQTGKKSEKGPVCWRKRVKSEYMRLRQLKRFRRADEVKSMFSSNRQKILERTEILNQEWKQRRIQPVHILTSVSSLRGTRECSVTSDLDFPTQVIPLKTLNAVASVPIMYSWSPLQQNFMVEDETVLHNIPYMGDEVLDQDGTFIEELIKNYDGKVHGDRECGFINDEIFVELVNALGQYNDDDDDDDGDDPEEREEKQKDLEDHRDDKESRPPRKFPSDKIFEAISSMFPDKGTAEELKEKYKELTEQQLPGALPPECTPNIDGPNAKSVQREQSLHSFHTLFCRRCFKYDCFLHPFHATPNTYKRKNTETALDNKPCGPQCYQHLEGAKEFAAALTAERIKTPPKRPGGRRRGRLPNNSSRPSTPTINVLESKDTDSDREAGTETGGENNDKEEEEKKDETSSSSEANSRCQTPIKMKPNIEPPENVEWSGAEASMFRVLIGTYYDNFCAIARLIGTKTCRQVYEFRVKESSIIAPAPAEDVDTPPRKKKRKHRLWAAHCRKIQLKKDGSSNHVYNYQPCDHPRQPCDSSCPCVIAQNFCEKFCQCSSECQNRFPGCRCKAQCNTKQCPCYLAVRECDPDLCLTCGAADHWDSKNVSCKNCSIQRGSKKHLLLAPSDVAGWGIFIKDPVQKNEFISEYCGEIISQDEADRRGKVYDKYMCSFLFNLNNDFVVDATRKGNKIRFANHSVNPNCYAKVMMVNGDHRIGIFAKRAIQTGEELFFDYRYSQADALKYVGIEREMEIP

[4] = Toxicity in Balb/c nude mouse xenografted with human MV4-11 cells assessed as tolerability at 40 to 120 mg/kg, po administered daily for 21 days relative to control; type: organism-based; conditions: in vivo, 504 h
Outline: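 Nude BALB/c females bearing MV4-11 xenografts, dosed orally each day for 21 days at 40, 80 or 120 mg/kg, saline vehicle controls (6 mice/group); body weight recorded every other day.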

bioavailability [1]: 82.1%
IC50 [2]: > 100 µM
IC50 (MOLM-13): 13.1 µM
IC50 [3]: > 100 µM
Structure (SMILES): CN1CCN(c2cc(F)c(-c3ccc(C(=O)N(C)C)cc3)cc2Nc2ncnc(Cl)c2N)CC1
Activity [4]: Non-Toxic
